Assay results taken from ChEMBL document CHEMBL1154099, “Synthesis and evaluation of in vitro anti-microbial and anti-tubercular activity of 2-styryl benzimidazoles” (2009).
Converted amounts (≈) assume the structure as drawn.

Key:
Type in all cases: functional
Staphylococcus aureus = assay: Antibacterial activity against Staphylococcus aureus ATCC 25923 after 18 to 20 hrs by twofold tube dilution method
Outline: (§1)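 Bacterial cultures grown 18–24 h at 37 ± 1 °C in Mueller–Hinton Broth. Testing by twofold tube dilution in Mueller–Hinton Broth, pH 7.4. Inoculated broth-only tubes served as controls. MIC taken as the lowest concentration preventing visible growth.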

Enterococcus faecalis = assay: Antibacterial activity against Enterococcus faecalis ATCC 29212 after 18 to 20 hrs by twofold tube dilution method; outline: as §1
Klebsiella pneumoniae = assay: Antibacterial activity against Klebsiella pneumoniae ATCC 13883 after 18 to 20 hrs by twofold tube dilution method; outline: as §1
[1] = system: Mycobacterium tuberculosis; assay: Antitubercular activity against Mycobacterium tuberculosis H37Rv at 7.25 ug/ml by microplate alamar blue assay
Outline: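 M. tuberculosis H37Rv (ATCC 27294) in BACTEC 12B medium, broth microdilution with microplate Alamar blue read-out. Primary screen at a single concentration of 7.25 µg/ml. Result expressed as percent inhibition.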

Escherichia coli = assay: Antibacterial activity against Escherichia coli ATCC 25922 after 18 to 20 hrs by twofold tube dilution method; outline: as §1
Candida albicans = assay: Antifungal activity against Candida albicans ATCC 10145 after 48 hrs by twofold tube dilution method; details: ATCC 10145, 48 h
Outline: (§2)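 Fungi maintained in Sabouraud Dextrose Broth for 48 h at 25 ± 1 °C. Testing by twofold dilution in Sabouraud Dextrose Broth, pH 7.4, with DMSO stocks serially diluted from 125 to 1 µg/ml. Inoculated broth-only tubes served as controls. After 48 h at 25 ± 1 °C, the last tube showing no growth was recorded as the MIC.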

Aspergillus fumigatus = assay: Antifungal activity against Aspergillus fumigatus after 48 hrs by twofold tube dilution method; outline: as §2
[2] = system: Mycobacterium tuberculosis; assay: Antitubercular activity against Mycobacterium tuberculosis H37Rv by microplate alamar blue assay
Outline: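 M. tuberculosis H37Rv, with compounds that reached at least 90% inhibition in the primary screen. Serial dilution to lower concentrations, microplate Alamar blue assay. MIC taken as the lowest inhibitory concentration. Streptomycin used as reference.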

Work on `O=C(O)c1cn(C2CC2)c2cc(N3CCNCC3)c(F)cc2c1=O` [CIPROFLOXACIN] yielded an MIC (Staphylococcus aureus) of 0.78 µg/mL (≈ 2.35 µM), an MIC (Enterococcus faecalis) of 0.7 µg/mL (≈ 2.11 µM) and an MIC (Klebsiella pneumoniae) of 0.19 µg/mL (≈ 0.573 µM).

With `CN[C@@H]1[C@H](O[C@H]2[C@H](O[C@H]3[C@H](O)[C@@H](O)[C@H](N=C(N)N)[C@@H](O)[C@@H]3N=C(N)N)O[C@@H](C)[C@]2(O)C=O)O[C@@H](CO)[C@H](O)[C@H]1O` [STREPTOMYCIN] the inhibition at 7.25 µg/mL [1] was 100%.

Molecule `Brc1ccc2[nH]c(/C=C/c3ccc4c(c3)OCO4)nc2c1` has an MIC (Staphylococcus aureus) of 8 µg/mL (≈ 23.3 µM), an MIC (Enterococcus faecalis) of 31.2 µg/mL (≈ 91.1 µM) and an MIC (Klebsiella pneumoniae) of 16.1 µg/mL (≈ 47 µM). It also gave an MIC (Escherichia coli) of 31.2 µg/mL (≈ 91.1 µM), an MIC (Candida albicans) of 31.2 µg/mL (≈ 91.1 µM) and an MIC (Aspergillus fumigatus) of 31.2 µg/mL (≈ 91.1 µM). The MIC [2] was greater than 75 µg/mL.

`O=[N+]([O-])c1ccc2[nH]c(/C=C/c3ccc4c(c3)OCO4)nc2c1` showed an MIC (Staphylococcus aureus) of 31.2 µg/mL (≈ 101 µM), an MIC (Enterococcus faecalis) of 31.2 µg/mL (≈ 101 µM) and an MIC (Klebsiella pneumoniae) of 62.5 µg/mL (≈ 202 µM). The MIC (Escherichia coli) was 31.2 µg/mL (≈ 101 µM), the MIC (Candida albicans) was 16.1 µg/mL (≈ 52.1 µM) and the MIC (Aspergillus fumigatus) was 16.1 µg/mL (≈ 52.1 µM). It also gave an MIC [2] greater than 75 µg/mL.

Molecule `O=[N+]([O-])c1ccc2[nH]c(/C=C/c3ccc(Cl)cc3Cl)nc2c1` has an MIC (Staphylococcus aureus) of 31.2 µg/mL (≈ 93.5 µM), an MIC (Enterococcus faecalis) of 31.2 µg/mL (≈ 93.5 µM) and an MIC (Klebsiella pneumoniae) of 62.5 µg/mL (≈ 187 µM). The MIC (Escherichia coli) was 62.5 µg/mL (≈ 187 µM), the MIC (Candida albicans) was 16.1 µg/mL (≈ 48.2 µM) and the MIC (Aspergillus fumigatus) was 31.2 µg/mL (≈ 93.5 µM). It also gave an MIC [2] greater than 75 µg/mL and an inhibition at 7.25 µg/mL [1] of 45%.

Molecule `Cc1ccc(/C=C/c2nc3cc(Br)ccc3[nH]2)cc1` has an MIC (Staphylococcus aureus) of 31.2 µg/mL (≈ 99.8 µM), an MIC (Enterococcus faecalis) of 31.2 µg/mL (≈ 99.8 µM) and an MIC (Klebsiella pneumoniae) of 8 µg/mL (≈ 25.5 µM). For the same molecule, the MIC (Escherichia coli) was 16 µg/mL (≈ 51.1 µM), the MIC (Candida albicans) was 4 µg/mL (≈ 12.8 µM) and the MIC (Aspergillus fumigatus) was 8 µg/mL (≈ 25.5 µM). The MIC [2] was greater than 75 µg/mL and the inhibition at 7.25 µg/mL [1] was 63%.

With `COc1ccc(/C=C/c2nc3cc(Br)ccc3[nH]2)cc1OC` the MIC (Staphylococcus aureus) was 2 µg/mL (≈ 5.57 µM), the MIC (Enterococcus faecalis) was 2 µg/mL (≈ 5.57 µM) and the MIC (Klebsiella pneumoniae) was 8 µg/mL (≈ 22.3 µM). The MIC (Escherichia coli) was 31.2 µg/mL (≈ 87 µM), the MIC (Candida albicans) was 1 µg/mL (≈ 2.78 µM) and the MIC (Aspergillus fumigatus) was 2 µg/mL (≈ 5.57 µM). The MIC [2] was greater than 75 µg/mL and the inhibition at 7.25 µg/mL [1] was 54%.

`Clc1ccc(/C=C/c2nc3cc(Br)ccc3[nH]2)c(Cl)c1` gave an MIC (Staphylococcus aureus) of 16.1 µg/mL (≈ 43.8 µM), an MIC (Enterococcus faecalis) of 8 µg/mL (≈ 21.7 µM) and an MIC (Klebsiella pneumoniae) of 2 µg/mL (≈ 5.43 µM). The MIC (Escherichia coli) was 31.2 µg/mL (≈ 84.9 µM), the MIC (Candida albicans) was 31.2 µg/mL (≈ 84.9 µM) and the MIC (Aspergillus fumigatus) was 16.1 µg/mL (≈ 43.8 µM). It also gave an MIC [2] greater than 75 µg/mL and an inhibition at 7.25 µg/mL [1] of 76%.

With `OC(Cn1cncn1)(Cn1cncn1)c1ccc(F)cc1F` [FLUCONAZOLE] the MIC (Candida albicans) was 2 µg/mL (≈ 6.53 µM) and the MIC (Aspergillus fumigatus) was 2 µg/mL (≈ 6.53 µM).

Work on `Brc1ccc2[nH]c(/C=C/c3ccccc3)nc2c1` yielded an MIC (Staphylococcus aureus) of 2 µg/mL (≈ 6.69 µM), an MIC (Enterococcus faecalis) of 16.1 µg/mL (≈ 53.9 µM) and an MIC (Klebsiella pneumoniae) of 31.2 µg/mL (≈ 104 µM). For the same molecule, the MIC (Escherichia coli) was 16.1 µg/mL (≈ 53.9 µM), the MIC (Candida albicans) was 8 µg/mL (≈ 26.7 µM) and the MIC (Aspergillus fumigatus) was 8 µg/mL (≈ 26.7 µM). It also gave an MIC [2] greater than 75 µg/mL and an inhibition at 7.25 µg/mL [1] of 83%.

`O=[N+]([O-])c1ccc2[nH]c(/C=C/c3ccccc3)nc2c1` showed an MIC (Staphylococcus aureus) of 8 µg/mL (≈ 30.2 µM), an MIC (Enterococcus faecalis) of 31.2 µg/mL (≈ 118 µM) and an MIC (Klebsiella pneumoniae) of 4 µg/mL (≈ 15.1 µM). The MIC (Escherichia coli) was 31.2 µg/mL (≈ 118 µM), the MIC (Candida albicans) was 16.1 µg/mL (≈ 60.8 µM) and the MIC (Aspergillus fumigatus) was 16.1 µg/mL (≈ 60.8 µM). It also gave an MIC [2] greater than 75 µg/mL.

Molecule `Cc1ccc(/C=C/c2nc3cc([N+](=O)[O-])ccc3[nH]2)cc1` has an MIC (Staphylococcus aureus) of 4 µg/mL (≈ 14.3 µM), an MIC (Enterococcus faecalis) of 16.1 µg/mL (≈ 57.7 µM) and an MIC (Klebsiella pneumoniae) of 16.1 µg/mL (≈ 57.7 µM). It also gave an MIC (Escherichia coli) of 62.5 µg/mL (≈ 224 µM), an MIC (Candida albicans) of 31.2 µg/mL (≈ 112 µM) and an MIC (Aspergillus fumigatus) of 31.2 µg/mL (≈ 112 µM). For the same molecule, the MIC [2] was greater than 75 µg/mL.

In the case of `COc1ccc(/C=C/c2nc3cc([N+](=O)[O-])ccc3[nH]2)cc1OC`, the MIC (Staphylococcus aureus) is reported as 31.2 µg/mL (≈ 96.1 µM), the MIC (Enterococcus faecalis) is reported as 31.2 µg/mL (≈ 96.1 µM) and the MIC (Klebsiella pneumoniae) is reported as 16.1 µg/mL (≈ 49.6 µM). It also gave an MIC (Escherichia coli) of 31.2 µg/mL (≈ 96.1 µM), an MIC (Candida albicans) of 16.1 µg/mL (≈ 49.6 µM) and an MIC (Aspergillus fumigatus) of 31.2 µg/mL (≈ 96.1 µM). The MIC [2] was greater than 75 µg/mL.

For `O=[N+]([O-])c1ccc2[nH]c(/C=C/c3cccc(O)c3)nc2c1`, the MIC (Staphylococcus aureus) was 4 µg/mL (≈ 14.2 µM), the MIC (Enterococcus faecalis) was 31.2 µg/mL (≈ 111 µM) and the MIC (Klebsiella pneumoniae) was 31.2 µg/mL (≈ 111 µM). The MIC (Escherichia coli) was 31.2 µg/mL (≈ 111 µM), the MIC (Candida albicans) was 31.2 µg/mL (≈ 111 µM) and the MIC (Aspergillus fumigatus) was 62.5 µg/mL (≈ 222 µM). It also gave an MIC [2] greater than 75 µg/mL.

`Oc1cccc(/C=C/c2nc3cc(Br)ccc3[nH]2)c1` was tested, and the MIC (Staphylococcus aureus) was 1 µg/mL (≈ 3.17 µM), the MIC (Enterococcus faecalis) was 1 µg/mL (≈ 3.17 µM) and the MIC (Klebsiella pneumoniae) was 4 µg/mL (≈ 12.7 µM). The MIC (Escherichia coli) was 4 µg/mL (≈ 12.7 µM), the MIC (Candida albicans) was 4 µg/mL (≈ 12.7 µM) and the MIC (Aspergillus fumigatus) was 8 µg/mL (≈ 25.4 µM). The MIC [2] was greater than 75 µg/mL.
